According to ChEMBL document CHEMBL4049440, “First Dual Inhibitors of Steroid Sulfatase (STS) and 17β-Hydroxysteroid Dehydrogenase Type 1 (17β-HSD1): Designed Multiple Ligands as Novel Potential Therapeutics for Estrogen-Dependent Diseases” (J Med Chem, 2017):
Activity calls are given as the source filed them. No cut-off for these calls is given here.

Tests used:
[1] = test system: T47D; experiment: Antiproliferative activity against E1S/E1-stimulated human T47D cells assessed as cell viability at 50 to 200 nM measured after 7 days after MTT assay relative to control; assay type: functional
[2] = molecular target: T1, Steryl-sulfatase (Homo sapiens) (UniProt P08842); experiment: Irreversible inhibition of STS in human T47D cells at 1 uM preincubated for 2 hrs followed by compound washout and addition of [3H]-E1S/E1S as substrate measured after 24 hrs by HPLC based radio-detection method; assay type: cell-based
T1 sequence (whole entry): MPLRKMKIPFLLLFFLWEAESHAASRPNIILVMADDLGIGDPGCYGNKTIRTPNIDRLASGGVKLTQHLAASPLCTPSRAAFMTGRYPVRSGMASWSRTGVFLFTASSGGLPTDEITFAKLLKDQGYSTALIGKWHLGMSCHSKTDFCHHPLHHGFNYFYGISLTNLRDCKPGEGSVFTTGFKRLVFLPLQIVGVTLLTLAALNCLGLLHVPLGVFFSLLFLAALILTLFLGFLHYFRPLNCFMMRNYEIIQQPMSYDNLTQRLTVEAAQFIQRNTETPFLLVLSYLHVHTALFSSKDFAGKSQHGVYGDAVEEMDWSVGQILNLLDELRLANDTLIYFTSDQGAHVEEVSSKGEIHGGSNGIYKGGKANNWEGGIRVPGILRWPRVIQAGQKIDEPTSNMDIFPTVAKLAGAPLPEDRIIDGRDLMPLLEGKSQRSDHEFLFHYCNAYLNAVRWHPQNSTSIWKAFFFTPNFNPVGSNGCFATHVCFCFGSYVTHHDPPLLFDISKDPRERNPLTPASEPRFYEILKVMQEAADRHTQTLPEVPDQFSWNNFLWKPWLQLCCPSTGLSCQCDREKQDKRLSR

[3] = molecular target: T1, Steryl-sulfatase (Homo sapiens); experiment: Inhibition of STS in human T47D cells assessed as [3H]-E1S level at 200 nM after 48 hrs by HPLC based radio-detection method; assay type: cell-based; design: scale not given: the % may be the effect or the level left
[4] = molecular target: T2, 17-beta-hydroxysteroid dehydrogenase type 1 (Homo sapiens, UniProt P14061); experiment: Inhibition of 17beta-HSD1 in human T47D cells preincubated for 1 hr followed by addition of [3H]-E1/E1 as substrate measured after 30 mins by HPLC based radio-detection method; assay type: cell-based
T2 sequence (P14061 whole entry): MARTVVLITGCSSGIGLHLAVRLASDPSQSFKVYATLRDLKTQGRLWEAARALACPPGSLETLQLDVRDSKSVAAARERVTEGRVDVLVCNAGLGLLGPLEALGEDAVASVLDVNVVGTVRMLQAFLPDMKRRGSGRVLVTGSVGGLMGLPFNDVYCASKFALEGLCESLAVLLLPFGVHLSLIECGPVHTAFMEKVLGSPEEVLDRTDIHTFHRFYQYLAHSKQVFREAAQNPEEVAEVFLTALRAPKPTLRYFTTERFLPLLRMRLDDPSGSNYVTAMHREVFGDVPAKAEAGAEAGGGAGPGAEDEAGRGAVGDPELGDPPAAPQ

[5] = molecular target: T3, 17-beta-hydroxysteroid dehydrogenase type 1 (Homo sapiens) (UniProt P14061); experiment: Inhibition of 17beta-HSD1 in human T47D cells assessed as [3H]-E2 level at 200 nM after 48 hrs by HPLC based radio-detection method (reference value: 95.2%); assay type: cell-based; design: scale not given: the % may be the effect or the level left
T3 sequence (whole entry): T2 sequence (P14061 whole entry)

[6] = molecular target: T1, Steryl-sulfatase (Homo sapiens); experiment: Inhibition of STS in human T47D cells at 1 uM preincubated for 1 hr followed by addition of [3H]-E1S/E1S as substrate measured after 24 hrs by HPLC based radio-detection method; assay type: cell-based
[7] = molecular target: T1, Steryl-sulfatase (Homo sapiens); experiment: Inhibition of human placental microsomal STS assessed as formation of E1 at 1 uM preincubated for 30 mins followed by addition of E1S as substrate measured after 20 mins by ELISA
In short: (§1)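 Human placental STS incubated with estrone sulfate (E1S) as substrate in the presence of inhibitor; estrone (E1) formed was quantified by ELISA.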

[8] = Selectivity factor, ratio of IC50 for human placental microsomal 17beta-HSD2 cells to IC50 for human placental cytosolic 17beta-HSD1
[9] = molecular target: T2, 17-beta-hydroxysteroid dehydrogenase type 1; experiment: Inhibition of human placental cytosolic 17beta-HSD1 using [3H]-E1/E1 substrate and NADH after 10 mins by HPLC based radio-detection method
In short: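 Cell-free assay with the cytosolic fraction of human placenta as the 17β-HSD1 source and radiolabeled E1 as substrate, with test compound present.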

[10] = molecular target: T3, 17-beta-hydroxysteroid dehydrogenase type 1 (Homo sapiens); experiment: Inhibition of 17beta-HSD1 in human T47D cells assessed as [3H]-E1 level at 200 nM after 48 hrs by HPLC based radio-detection method (reference value: 0.9%); assay type: cell-based; design: scale not given: the % may be the effect or the level left
[11] = molecular target: T4, Steryl-sulfatase (Homo sapiens, UniProt P08842); experiment: Inhibition of human placental microsomal STS assessed as formation of E1 preincubated for 30 mins followed by addition of E1S as substrate measured after 20 mins by ELISA; in short: as §1
T4 sequence (P08842 whole entry): T1 sequence (whole entry)

[12] = molecular target: T5, 17-beta-hydroxysteroid dehydrogenase type 2 (Homo sapiens, UniProt P37059); experiment: Inhibition of human placental microsomal 17beta-HSD2 using [3H]-E2/E2 substrate and NAD+ after 20 mins by HPLC based radio-detection method
T5 sequence (P37059 whole entry): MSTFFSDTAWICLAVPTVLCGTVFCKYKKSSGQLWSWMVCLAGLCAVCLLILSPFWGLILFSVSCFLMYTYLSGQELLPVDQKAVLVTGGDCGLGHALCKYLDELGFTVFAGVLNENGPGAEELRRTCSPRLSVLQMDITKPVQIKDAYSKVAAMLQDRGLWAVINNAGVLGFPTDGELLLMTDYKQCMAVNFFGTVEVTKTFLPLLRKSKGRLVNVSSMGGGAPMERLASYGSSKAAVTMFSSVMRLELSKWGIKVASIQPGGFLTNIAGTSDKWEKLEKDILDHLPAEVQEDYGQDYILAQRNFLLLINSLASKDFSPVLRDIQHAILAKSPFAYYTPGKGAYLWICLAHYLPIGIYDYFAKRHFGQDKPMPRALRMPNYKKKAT

[13] = Stability of the compound in Tris-HCl buffer at pH 7.2 after 30 mins; assay type: physicochemical; details: pH 7.2, 0.5 h
In short: (§2)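 Compound incubated in 20 mM Tris-HCl buffer, pH 7.2, at 37 °C for 30 min. Remaining parent compound was measured, with sulfamate cleavage to the phenolic OH product monitored.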

[14] = molecular target: T4, Steryl-sulfatase; experiment: Irreversible inhibition of STS in human T47D cells preincubated for 2 hrs followed by compound washout and addition of [3H]-E1S/E1S as substrate measured after 24 hrs by HPLC based radio-detection method; assay type: cell-based
[15] = molecular target: T4, Steryl-sulfatase; experiment: Inhibition of STS in human T47D cells preincubated for 1 hr followed by addition of [3H]-E1S/E1S as substrate measured after 24 hrs by HPLC based radio-detection method; assay type: cell-based
[16] = test system: T47D; experiment: Antiproliferative activity against E1S/E1-stimulated human T47D cells assessed as reduction in cell viability measured after 7 days after MTT assay; assay type: functional, cell-based
[17] = Drug degradation in Tris-HCl buffer assessed as formation of metabolite containing phenolic OH-group by measuring remaining parent compound levels at pH 7.2 after 30 mins; in short: as §2
[18] = molecular target: T3, 17-beta-hydroxysteroid dehydrogenase type 1 (Homo sapiens); experiment: Inhibition of 17beta-HSD1 in human T47D cells at 1 uM preincubated for 1 hr followed by addition of [3H]-E1/E1 as substrate measured after 30 mins by HPLC based radio-detection method; assay type: cell-based
[19] = molecular target: T6, 17beta-HSD2 (17-beta-hydroxysteroid dehydrogenase type 2) (Homo sapiens, UniProt P37059); experiment: Inhibition of human placental microsomal 17beta-HSD2 at 1 uM using [3H]-E2/E2 substrate and NAD+ after 20 mins by HPLC based radio-detection method; details: human placental microsomal 17beta-HSD2, probe [3H]-E2/E2
T6 sequence (P37059 whole entry): T5 sequence (P37059 whole entry)

[20] = molecular target: T3, 17-beta-hydroxysteroid dehydrogenase type 1 (Homo sapiens); experiment: Inhibition of human placental cytosolic 17beta-HSD1 at 1 uM using [3H]-E1/E1 substrate and NADH after 10 mins by HPLC based radio-detection method
In short: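 Enzyme from the cytosolic fraction of human placenta, incubated with radiolabelled estrone as substrate. Values are the mean of at least two independent experiments, each run in duplicate, with standard deviation under 15%.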

[21] = test system: T47D; experiment: Cytotoxicity against human T47D cells assessed as reduction in cell viability at 400 nM after 7 days by MTT assay; assay type: cell-based; details: 168 h, 0.4 µM
[22] = test system: HEK293; experiment: Cytotoxicity against HEK293 cells assessed as reduction in cell viability at 0.1 to 1 uM after 48 hrs by MTT assay; assay type: cell-based; details: human, hek293, 48 h
[23] = molecular target: T3, 17-beta-hydroxysteroid dehydrogenase type 1 (Homo sapiens); experiment: Irreversible inhibition of 17beta-HSD1 in human T47D cells at 50 nM preincubated for 2 hrs followed by compound washout and addition of […] as substrate measured after 24 hrs by HPLC based radio-detection method; assay type: cell-based
[24] = molecular target: T1, Steryl-sulfatase (Homo sapiens); experiment: Inhibition of STS in human T47D cells assessed as [3H]-E1S level at 400 nM after 48 hrs by HPLC based radio-detection method (reference value: 3.9%); assay type: cell-based; design: scale not given: the % may be the effect or the level left
[25] = test system: T47D; experiment: Antiproliferative activity against E2-stimulated human T47D cells assessed as reduction in cell viability at 400 nM measured after 7 days after MTT assay; assay type: functional, cell-based
[26] = molecular target: T3, 17-beta-hydroxysteroid dehydrogenase type 1 (Homo sapiens); experiment: Inhibition of 17beta-HSD1 in human T47D cells assessed as [3H]-E2 level at 400 nM after 48 hrs by HPLC based radio-detection method (reference value: 95.2%); assay type: cell-based; design: scale not given: the % may be the effect or the level left
[27] = molecular target: T3, 17-beta-hydroxysteroid dehydrogenase type 1 (Homo sapiens); experiment: Inhibition of 17beta-HSD1 in human T47D cells assessed as [3H]-E1 level at 400 nM after 48 hrs by HPLC based radio-detection method (reference value: 0.9%); assay type: cell-based; design: scale not given: the % may be the effect or the level left

SMILES	IC50 [4]	Ratio IC50 [8]	IC50 [9]	IC50 [11]	IC50 [12]	Stability [13]	other results
O=C(c1ccc(-c2ccc(O)cc2)s1)c1c(F)ccc(O)c1F	7.9 nM	23.1	3.1 nM	–	–	–	Activity [1]: 150%; inhibition [2]: < 5%; Activity [3]: 3.5%; Activity [5]: 7.9%; inhibition [6]: < 5%; inhibition [7]: < 10%; Activity [10]: 88.4%
NS(=O)(=O)Oc1cccc(-c2ccc(C(=O)c3c(F)ccc(O)c3F)s2)c1F	–	2.5	7.1 nM	123 nM	17.4 nM	Stable	–
NS(=O)(=O)Oc1ccc(-c2ccc(C(=O)c3c(F)ccc(O)c3F)s2)c(Cl)c1	60.9 nM	1.9	10.2 nM	19.4 nM	19.1 nM	Stable	IC50 [14]: 3.9 nM; IC50 [15]: 3.4 nM; Activity [16]: Dose-dependent effect
NS(=O)(=O)Oc1ccc(-c2ccc(C(=O)c3c(F)ccc(O)c3F)s2)c(F)c1F	–	8.6	2.7 nM	105 nM	23.2 nM	–	Stability [17]: 28%
NS(=O)(=O)Oc1ccc2c3c(c(=O)oc2c1)CCCCC3 [IROSUSTAT]	–	–	–	–	–	–	Activity [1]: 200%; Activity [3]: 50%; Activity [5]: 49.2%; inhibition [18]: < 5%; Activity [10]: 0.8%; inhibition at 20 min, 1 µM [19]: < 10%; inhibition [20]: < 10%
NS(=O)(=O)Oc1cccc(-c2ccc(C(=O)c3c(F)ccc(O)c3F)s2)c1	–	14.2	2.2 nM	–	31.3 nM	Stable	inhibition [7]: < 10%
Cc1cc(-c2ccc(C(=O)c3c(F)ccc(O)c3F)s2)ccc1OS(N)(=O)=O	–	1	32.4 nM	221 nM	31.2 nM	Stable	–
Cc1cc(OS(N)(=O)=O)ccc1-c1ccc(C(=O)c2c(F)ccc(O)c2F)s1	–	0.9	43.5 nM	35 nM	40 nM	Stable	–
NS(=O)(=O)Oc1ccc(-c2ccc(C(=O)c3c(F)ccc(O)c3F)s2)cc1	–	8.2	3.4 nM	–	28 nM	Stable	inhibition [7]: < 10%
NS(=O)(=O)Oc1ccc(-c2ccc(C(=O)c3c(F)ccc(O)c3F)s2)c(F)c1	42.1 nM	1.8	12.2 nM	19.5 nM	22.2 nM	Stable	IC50 [14]: 3.1 nM; IC50 [15]: 2.1 nM; Activity [16]: Dose-dependent effect
NS(=O)(=O)Oc1ccc(-c2ccc(C(=O)c3c(F)ccc(O)c3F)s2)cc1Cl	22.2 nM	33	1.1 nM	143 nM	36.1 nM	Stable	Activity [21]: Non-Toxic; Activity [22]: Non-Toxic; inhibition [23]: inactive; Activity [24]: 50%; IC50 [14]: 16.4 nM; IC50 [15]: 15.6 nM; Activity [25]: inactive; Activity [16]: Dose-dependent effect; Activity [26]: 1.1%; Activity [27]: 48.9%
NS(=O)(=O)Oc1ccc(-c2ccc(C(=O)c3c(F)ccc(O)c3F)s2)cc1F	20 nM	5.5	2.5 nM	81.8 nM	13.7 nM	Stable	IC50 [14]: 5.7 nM; IC50 [15]: 5.1 nM; Activity [16]: Dose-dependent effect
NS(=O)(=O)Oc1ccc(-c2ccc(C(=O)c3c(F)ccc(O)c3F)s2)c(F)c1Cl	–	13.2	1.4 nM	244 nM	18.4 nM	–	Stability [17]: 22%
NS(=O)(=O)Oc1ccccc1-c1ccc(C(=O)c2c(F)ccc(O)c2F)s1	–	0.2	22.5 nM	–	4.1 nM	Stable	inhibition [7]: < 10%
